In ChEMBL document CHEMBL1144664, “Design, synthesis, and SAR of new pyrrole-oxindole progesterone receptor modulators leading to 5-(7-fluoro-3,3-dimethyl-2-oxo-2,3-dihydro-1H-indol-5-yl)-1-methyl-1H-pyrrole-2-carbonitrile (WAY-255348)” (J Med Chem, 2008):
Active and inactive are the calls of the source. The calls are words filed in the database; no cut-off is given here.

Key:
[1] = target: T1, Androgen receptor (Homo sapiens, UniProt P10275)
T1 sequence (P10275 whole entry): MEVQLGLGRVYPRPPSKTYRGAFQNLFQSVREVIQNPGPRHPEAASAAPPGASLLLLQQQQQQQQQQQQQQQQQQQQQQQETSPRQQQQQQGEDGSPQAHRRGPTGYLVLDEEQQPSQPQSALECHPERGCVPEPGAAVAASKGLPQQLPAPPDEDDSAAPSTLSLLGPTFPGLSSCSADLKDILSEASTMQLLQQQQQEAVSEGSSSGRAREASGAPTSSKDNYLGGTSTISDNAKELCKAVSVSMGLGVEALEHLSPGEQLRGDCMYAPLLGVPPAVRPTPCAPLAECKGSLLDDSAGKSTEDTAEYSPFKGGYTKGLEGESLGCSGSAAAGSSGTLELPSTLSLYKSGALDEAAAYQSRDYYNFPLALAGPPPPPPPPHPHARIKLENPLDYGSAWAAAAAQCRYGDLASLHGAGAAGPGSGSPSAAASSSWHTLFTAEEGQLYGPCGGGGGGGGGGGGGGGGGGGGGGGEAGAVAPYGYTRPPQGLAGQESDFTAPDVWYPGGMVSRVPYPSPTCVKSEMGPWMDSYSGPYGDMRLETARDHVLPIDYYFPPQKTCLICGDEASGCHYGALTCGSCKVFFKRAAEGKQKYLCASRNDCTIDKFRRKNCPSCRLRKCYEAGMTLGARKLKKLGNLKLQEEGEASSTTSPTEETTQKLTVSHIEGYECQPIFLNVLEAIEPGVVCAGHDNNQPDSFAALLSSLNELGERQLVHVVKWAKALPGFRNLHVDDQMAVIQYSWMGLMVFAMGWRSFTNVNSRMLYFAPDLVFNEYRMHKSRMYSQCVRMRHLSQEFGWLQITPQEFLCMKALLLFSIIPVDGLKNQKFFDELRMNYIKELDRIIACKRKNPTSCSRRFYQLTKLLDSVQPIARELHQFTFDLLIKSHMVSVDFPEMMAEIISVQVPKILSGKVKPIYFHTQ

[2] = target: T2, Mineralocorticoid receptor (Homo sapiens) (UniProt P08235); experiment: Agonist activity at human MR ligand binding domain receptor expressed in african green monkey COS7 cells by Gal4 hybrid assay; format: cell-based; settings: COS-7
T2 sequence (whole entry): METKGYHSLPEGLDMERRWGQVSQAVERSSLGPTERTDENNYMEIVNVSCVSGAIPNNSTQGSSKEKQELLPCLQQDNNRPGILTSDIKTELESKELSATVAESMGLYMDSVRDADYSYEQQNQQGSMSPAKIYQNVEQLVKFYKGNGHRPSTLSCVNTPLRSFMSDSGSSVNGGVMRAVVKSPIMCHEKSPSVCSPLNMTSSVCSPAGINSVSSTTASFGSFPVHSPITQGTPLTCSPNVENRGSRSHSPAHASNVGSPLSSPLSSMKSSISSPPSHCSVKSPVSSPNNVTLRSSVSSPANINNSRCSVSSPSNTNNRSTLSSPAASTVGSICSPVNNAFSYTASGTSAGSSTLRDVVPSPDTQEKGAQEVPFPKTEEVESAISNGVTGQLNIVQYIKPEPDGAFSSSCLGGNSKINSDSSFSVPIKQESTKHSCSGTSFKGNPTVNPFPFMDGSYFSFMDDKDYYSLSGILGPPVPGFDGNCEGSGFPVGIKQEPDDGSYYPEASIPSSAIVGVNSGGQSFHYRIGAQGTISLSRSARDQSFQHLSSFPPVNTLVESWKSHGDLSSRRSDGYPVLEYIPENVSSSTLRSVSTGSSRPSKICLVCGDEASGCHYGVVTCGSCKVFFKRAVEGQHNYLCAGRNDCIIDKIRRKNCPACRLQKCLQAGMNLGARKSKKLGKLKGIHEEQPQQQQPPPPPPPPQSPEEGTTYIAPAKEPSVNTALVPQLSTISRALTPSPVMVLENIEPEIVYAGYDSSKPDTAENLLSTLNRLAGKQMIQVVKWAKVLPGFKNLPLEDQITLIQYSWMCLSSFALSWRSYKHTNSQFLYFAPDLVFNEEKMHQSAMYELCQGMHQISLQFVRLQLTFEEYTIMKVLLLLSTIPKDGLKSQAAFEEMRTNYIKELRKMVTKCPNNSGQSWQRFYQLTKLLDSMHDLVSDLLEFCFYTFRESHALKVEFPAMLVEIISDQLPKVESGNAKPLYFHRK
Method in brief: (§1)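 Gal4-steroid receptor LBD fusion plasmid plus GAL4_UAS (5 copies, E1b TATA)-luciferase reporter, 50 ng/well each, transfected 16 h into COS-7 cells grown in phenol red-free DMEM with 10% charcoal/dextran-treated FBS. Compound treatment 20 h, then luciferase read-out. Antagonist mode uses 3 nM aldosterone (hMR) or 5 nM 17β-estradiol (hER). Values are the average of at least duplicate determinations.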

[3] = target: T3, Estrogen receptor (Homo sapiens) (UniProt P03372); experiment: Agonist activity at human ER ligand binding domain expressed in african green monkey COS7 cells by Gal4 hybrid assay; format: cell-based; settings: COS-7
T3 sequence (whole entry): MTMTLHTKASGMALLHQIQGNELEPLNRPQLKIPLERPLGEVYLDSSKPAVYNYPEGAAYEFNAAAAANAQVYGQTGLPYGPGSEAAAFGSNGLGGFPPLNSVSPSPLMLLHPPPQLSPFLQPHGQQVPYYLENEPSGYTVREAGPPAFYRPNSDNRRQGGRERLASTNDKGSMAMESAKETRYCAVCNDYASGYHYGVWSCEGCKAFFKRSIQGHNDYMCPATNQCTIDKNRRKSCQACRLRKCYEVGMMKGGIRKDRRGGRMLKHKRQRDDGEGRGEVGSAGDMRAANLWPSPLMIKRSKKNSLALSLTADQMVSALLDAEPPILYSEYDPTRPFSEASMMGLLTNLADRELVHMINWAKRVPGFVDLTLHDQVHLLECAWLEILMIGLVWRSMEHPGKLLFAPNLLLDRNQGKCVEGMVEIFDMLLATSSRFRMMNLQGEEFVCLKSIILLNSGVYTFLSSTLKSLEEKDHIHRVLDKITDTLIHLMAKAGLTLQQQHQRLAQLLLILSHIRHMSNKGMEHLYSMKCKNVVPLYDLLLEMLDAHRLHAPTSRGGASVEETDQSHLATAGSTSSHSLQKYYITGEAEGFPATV
Method in brief: as §1

[4] = target: T4, Estrogen receptor (Homo sapiens, UniProt P03372); experiment: Antagonist activity at human ER ligand binding domain expressed in african green monkey COS7 cells in presence of 17-beta-estradiol by Gal4 hybrid assay; format: cell-based, COS-7
T4 sequence (P03372 whole entry): T3 sequence (whole entry)
Method in brief: as §1

[5] = target: T5, Glucocorticoid receptor (Homo sapiens, UniProt P04150); experiment: Antagonist activity at human GR ligand binding domain expressed in african green monkey COS7 cells in presence of Dexamethasone by Gal4 hybrid assay; format: cell-based, COS-7
T5 sequence (P04150 whole entry): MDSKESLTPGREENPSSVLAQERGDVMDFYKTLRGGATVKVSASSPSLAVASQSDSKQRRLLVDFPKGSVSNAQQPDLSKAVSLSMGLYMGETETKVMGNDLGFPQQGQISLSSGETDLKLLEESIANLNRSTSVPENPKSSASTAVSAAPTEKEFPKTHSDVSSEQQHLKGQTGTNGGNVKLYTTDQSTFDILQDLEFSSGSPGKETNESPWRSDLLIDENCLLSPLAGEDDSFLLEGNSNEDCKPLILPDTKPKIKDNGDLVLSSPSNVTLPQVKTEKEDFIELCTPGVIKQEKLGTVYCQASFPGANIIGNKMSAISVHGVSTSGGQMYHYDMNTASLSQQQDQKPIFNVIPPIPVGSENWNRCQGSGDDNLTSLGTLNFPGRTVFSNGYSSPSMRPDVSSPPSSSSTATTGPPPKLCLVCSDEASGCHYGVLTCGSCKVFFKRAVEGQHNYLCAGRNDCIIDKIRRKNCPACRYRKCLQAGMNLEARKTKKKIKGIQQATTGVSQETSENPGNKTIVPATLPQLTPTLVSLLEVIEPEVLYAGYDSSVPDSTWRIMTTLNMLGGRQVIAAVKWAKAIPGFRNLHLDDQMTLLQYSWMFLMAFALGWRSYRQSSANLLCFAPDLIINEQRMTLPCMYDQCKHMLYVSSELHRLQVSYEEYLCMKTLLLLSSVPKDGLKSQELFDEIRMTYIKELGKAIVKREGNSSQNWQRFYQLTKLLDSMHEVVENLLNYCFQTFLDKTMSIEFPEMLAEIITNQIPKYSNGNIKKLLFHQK

[6] = target: T6, Mineralocorticoid receptor (Homo sapiens, UniProt P08235); experiment: Antagonist activity at human MR ligand binding domain expressed in african green monkey COS7 cells in presence of aldosterone by Gal4 hybrid assay; format: cell-based, COS-7
T6 sequence (P08235 whole entry): T2 sequence (whole entry)
Method in brief: as §1

IC50 [1]: 6.1 nM | Activity [2]: inactive | Activity [3]: inactive | IC50 [4]: 1900 nM | IC50 [5]: 85 nM | IC50 [6]: 1600 nM
SMILES: COC[C@]1(OC)CC[C@H]2[C@@H]3CCC4=CC(=O)CCC4=C3[C@@H](c3ccc(/C=N/O)cc3)C[C@@]21C [ASOPRISNIL]
